Broadly, the ILS is the gain in survival time of treated over control animals, in per cent.

Test [1] concerns L1210. Description: Antitumor activity in the mice with intraperitoneal implanted L1210 lymphoid leukemia at the dose of 50 mg/kg/day x 5 was determined as mean survival of treated group compared to untreated; 13.5/9. The class given is functional, Mus musculus. In outline:
(§1)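 C3D2F1/J female mice (C3H/HeJ female × DBA/2J male), groups of six to eight, average weight 25 g. Inoculated ip with 1 × 10^6 L1210 ascites cells taken from DBA/2Ha donor mice bearing 3-5 day old tumors. Compounds were dissolved in 0.154 N NaOH, neutralized with 0.154 N HCl (final 0.9% NaCl), and given ip daily for 5 days from 24 h post-implant. Median survival T/C; ILS = (T/C − 1) × 100; 30-day survivors counted.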

Test [2] concerns L1210. Description: Antitumor activity in the mice with intraperitoneal implanted L1210 lymphoid leukemia at the dose of 100 mg/kg/day x 5 was determined as mean survival of treated group compared to untreated; 9.5/9. It counts as functional, Mus musculus. In outline: as §1
In test [3] the test system is L1210. Description: Antitumor activity in the mice with intraperitoneal implanted L1210 lymphoid leukemia at the dose of 25 mg/kg/day x 5 was determined as mean survival of treated group compared to untreated; 11.5/9. The class given is functional, Mus musculus. Put shortly:
as §1

The subject of test [4] is L1210. Description: Antitumor activity in the mice with intraperitoneal implanted L1210 lymphoid leukemia at the dose 100 mg/kg/day x 5 was determined as percentage increase in the life span as compared with control tumor bearers. It counts as functional. As to conditions: Mus musculus, L1210, ip. In outline:
(§2)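 Female C3D2F1/J mice (C3H/HeJ × DBA/2J), groups of six to eight, average weight 25 g. Each mouse got 1 × 10^6 L1210 ascites cells ip, taken from DBA/2Ha donor mice bearing 3-5 day tumors. Compound was dissolved in 0.154 N NaOH and neutralized with 0.154 N HCl (final 0.9% NaCl). Dosed ip daily ×5, starting 24 h after implant. Recorded body weight change on day 8, survival range, median survival and 30-day survivors. ILS = (T/C − 1) × 100.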

Test [5] has as its system L1210. Description: In Vitro evaluation for the antiproliferative activity by observing the growth inhibition of L1210 lymphoid leukemia cells in culture at 72 hour. It counts as functional, Mus musculus. In outline: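 Growth of L1210 lymphoid leukemia cells in culture measured by Trypan blue exclusion of viable cells after 72 h of drug exposure. ED50 is the concentration giving 50% growth inhibition. In some runs the compound was first preincubated in medium at 37 °C for 24 or 48 h before the assay.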

Test [6] concerns L1210. Description: Antitumor activity in mice with intraperitoneal implanted L1210 lymphoid leukemia at the dose 100 mg/kg/day x 5 was determined as weight change (g/mouse) on 8th day. The class given is functional. In outline: (§3)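 C3D2F1/J female mice (C3H/HeJ × DBA/2J), groups of six to eight, average 25 g, inoculated ip with 1 × 10^6 L1210 ascites cells taken from DBA/2Ha donor mice carrying 3-5 day tumors. Compound dissolved in 0.154 N NaOH, then neutralized with 0.154 N HCl to give 0.9% NaCl. Given ip daily for 5 consecutive days starting 24 h after implantation. Body weight change per mouse recorded on day 8.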

Test [7] deals with L1210. Description: Antitumor activity in mice with intraperitoneal implanted L1210 lymphoid leukemia at the dose 25 mg/kg/day x 5 was determined as weight change (g/mouse) on 8th day. It counts as functional. Put shortly:
as §3

In test [8] the test system is L1210. Description: Antitumor activity in mice with intraperitoneal implanted L1210 lymphoid leukemia at the dose 50 mg/kg/day x 5 was determined as weight change (g/mouse) on 8th day. It counts as functional. Put shortly: as §3
Test [9] has as its system L1210. Description: Antitumor activity in the mice with intraperitoneal implanted L1210 lymphoid leukemia at the dose 100 mg/kg/day x 5 was determined and number of animals survived on 30 th day were reported; 0/8. It counts as functional, Mus musculus. In outline:
as §2

For test [10], the system named is L1210. Description: Antitumor activity in the mice with intraperitoneal implanted L1210 lymphoid leukemia at the dose 25 mg/kg/day x 5 was determined and number of animals survived on 30 th day were reported; 0/8. The class given is functional, Mus musculus. Put shortly: as §2
Test [11] has as its system L1210. Description: Antitumor activity in the mice with intraperitoneal implanted L1210 lymphoid leukemia at the dose 50 mg/kg/day x 5 was determined as Survival time in days; Range is 10-17 days. The class given is functional, Mus musculus. Put shortly:
as §2

Test [12] has as its system L1210. Description: Antitumor activity in the mice with intraperitoneal implanted L1210 lymphoid leukemia at the dose 50 mg/kg/day x 5 was determined and number of animals survived on 30 th day were reported; 0/8. It counts as functional, Mus musculus. In outline: as §2
Test [13] deals with L1210. Description: Antitumor activity in the mice with intraperitoneal implanted L1210 lymphoid leukemia at the dose 50 mg/kg/day x 5 was determined as percentage increase in the life span as compared with control tumor bearers. It counts as functional. The conditions noted are these: Mus musculus, L1210, ip. Put shortly: as §1
Test [14] relates to L1210. Description: Antitumor activity in the mice with intraperitoneal implanted L1210 lymphoid leukemia at the dose 100 mg/kg/day x 5 was determined as Survival time in days; Range is 8-13 days. The class given is functional, Mus musculus. In outline:
as §2

In test [15] the test system is L1210. Description: Antitumor activity in the mice with intraperitoneal implanted L1210 lymphoid leukemia at the dose 25 mg/kg/day x 5 was determined as Survival time in days; Range is 7-15 days. It counts as functional, Mus musculus. Put shortly: as §2
The test system of test [16] is L1210. Description: Antitumor activity in the mice with intraperitoneal implanted L1210 lymphoid leukemia at the dose 25 mg/kg/day x 5 was determined as percentage increase in the life span as compared with control tumor bearers. It counts as functional. The conditions noted are these: Mus musculus, L1210, ip. In outline: as §2
For test [17], the system named is L1210. Description: Antitumor activity in the mice with intraperitoneal implanted L1210 lymphoid leukemia at the dose of 50 mg/kg/day x 5 was determined as mean survival of treated group compared to untreated; 24/8. The class given is functional, Mus musculus.
Test [18] has as its system L1210. Description: Antitumor activity in the mice with intraperitoneal implanted L1210 lymphoid leukemia at the dose of 25 mg/kg/day x 5 was determined as mean survival of treated group compared to untreated; 16.5/8.5. It counts as functional, Mus musculus. Put shortly: as §1
In test [19] the test system is L1210. Description: Antitumor activity in mice with intraperitoneal implanted L1210 lymphoid leukemia at the dose 75 mg/kg/day x 5 was determined as weight change (g/mouse) on 8th day. It counts as functional. In outline: as §3
For test [20], the system named is L1210. Description: Antitumor activity in the mice with intraperitoneal implanted L1210 lymphoid leukemia at the dose of 75 mg/kg/day x 5 was determined as mean survival of treated group compared to untreated; 17/8.5. The class given is functional, Mus musculus.
Test [21] deals with L1210. Description: Antitumor activity in the mice with intraperitoneal implanted L1210 lymphoid leukemia at the dose 50 mg/kg/day x 5 was determined as Survival time in days; Range is 15-42 days. It counts as functional, Mus musculus. In outline:
as §2

The test system of test [22] is L1210. Description: Antitumor activity in the mice with intraperitoneal implanted L1210 lymphoid leukemia at the dose 75 mg/kg/day x 5 was determined as Survival time in days; Range is 12-21 days. The class given is functional, Mus musculus. Put shortly: as §1
For test [23], the system named is L1210. Description: Antitumor activity in the mice with intraperitoneal implanted L1210 lymphoid leukemia at the dose 50 mg/kg/day x 5 was determined and number of animals survived on 30 th day were reported; 2/8. It counts as functional, Mus musculus. Put shortly:
as §2

Test [24] deals with L1210. Description: Antitumor activity in the mice with intraperitoneal implanted L1210 lymphoid leukemia at the dose 75 mg/kg/day x 5 was determined and number of animals survived on 30 th day were reported; 0/8. It counts as functional, Mus musculus. In outline: as §1
Test [25] relates to L1210. Description: Antitumor activity in the mice with intraperitoneal implanted L1210 lymphoid leukemia at the dose 75 mg/kg/day x 5 was determined as percentage increase in the life span as compared with control tumor bearers. It counts as functional. The conditions noted are these: Mus musculus, L1210, ip. Put shortly: as §1
Test [26] relates to L1210. Description: Antitumor activity in the mice with intraperitoneal implanted L1210 lymphoid leukemia at the dose 25 mg/kg/day x 5 was determined as Survival time in days; Range is 14-18 days. It counts as functional, Mus musculus. In outline:
as §2

On to `C[C@@H]1C[C@H]2[C@@H]3CCC4=CC(=O)C=C[C@]4(C)[C@@]3(F)[C@@H](O)C[C@]2(C)[C@@]1(O)C(=O)COP(=O)(O)OC[C@H]1O[C@@H](n2ccc(N)nc2=O)[C@@H](O)[C@@H]1O`, for which the T/C with L1210 [1] is 13.5; in the test on L1210 [2], 9.5; in the test on L1210 [3], 11.5. The molecule further gave an increase in lifespan (ILS) at 100 mg/kg/day in the test with L1210 [4] of 6%. Besides, in the test with L1210 [5], the “ED 50” value came to 80 nM. The values for the Weight change in the test with L1210 [6], in the test on L1210 [7] and in the test on L1210 [8] were -2.02 g mouse-1, -1.25 g mouse-1 and -1.05 g mouse-1, respectively. Moreover, the Survivors in the test with L1210 [9], in the test on L1210 [10] and in the test on L1210 [12] was 0 each time. Also, the Survival time was found to be 10 days in the test on L1210 [11], 8 days in the test on L1210 [14] and 7 days in the test on L1210 [15]. In the test on L1210 [13], this molecule displayed an ILS at 50 mg/kg/day of 50%. Further, the increase in lifespan (ILS) at 25 mg/kg/day in the test on L1210 [16] turned out to be 28%.
Consider `C[C@]12C[C@H](O)[C@H]3[C@@H](CCC4=CC(=O)CC[C@@]43C)[C@@H]1CC[C@@H]2C(=O)COP(=O)(O)OC[C@H]1O[C@@H](n2ccc(N)nc2=O)[C@@H](O)[C@@H]1O`, for which the T/C with L1210 [17] came to 24; with L1210 [18] it was 16.5; with L1210 [20] it was 17. Further, the Weight change is reported as -0.59 g mouse-1 in the test on L1210 [19], 0.06 g mouse-1 with L1210 [7] and -1.24 g mouse-1 in the test with L1210 [8]. Moreover, the “ED 50” value in the test with L1210 [5] is 90 nM. Besides, the Survivors in the test on L1210 [10] turned out to be 0; in the test on L1210 [23], 2; in the test with L1210 [24] it was 0. Moreover, the Survival time with L1210 [21] is 15 days; with L1210 [22] it was 12 days; in the test on L1210 [26], 14 days. Besides, the ILS at 50 mg/kg/day in the test on L1210 [13] stood at 200%. For the same molecule, the increase in life span (ILS) at 75 mg/kg/day in the test with L1210 [25] was found to be 100%. In the test on L1210 [16], this molecule had an increase in lifespan (ILS) at 25 mg/kg/day of 94%.

Source of the values: ChEMBL document CHEMBL1121364, “Nucleoside conjugates as potential antitumor agents. 3. Synthesis and antitumor activity of 1-(beta-D-arabinofuranosyl)cytosine conjugates of corticosteroids” (1980).
